High-throughput results deposited in PubChem by several laboratories.
HSP90 refold inh – HSP90 inhibitors, primary screen, cell lysate, luminescence | 290,000 compounds, 0.91% hits | Rabbit reticulocyte lysate, luciferase refolding luminescence, 3 h | inhibition, % at 5.6 µM | Heat shock protein HSP 90 (rabbit reticulocyte lysate; luciferase refolding);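 active = inhibition above the screen-wide mean plus 3 SD, computed separately per campaign, cut at about 16% in these data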;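 note: 0% = DMSO wells and 100% = 60 µM geldanamycin wells; inhibitors lower the luminescence because luciferase stays unfolded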
SENP7 inh – SENP7 protease inhibitors, primary screen, biochemical, luminescence, uHTS; inhibition, % at 5 µM; Sentrin-specific protease 7 (Homo sapiens), Q9BQF6; 330,000 compounds, 1.5% hits; recombinant SENP7, Z-RLRGG-aminoluciferin luminescence, 40 min;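 active = inhibition above about 50% at the single test dose, limit read from the data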;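 note: plate controls were DMSO with enzyme for no effect and no enzyme buffer wells for full effect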
SENP8 block-1 – SENP8 protease inhibitors, primary screen, biochemical, luminescence; 330,000 compounds, 1.2% hits; Sentrin-specific protease 8 (Homo sapiens), Q96LD8; inhibition, % at 10 µM; purified SENP8, Z-RLRGG-aminoluciferin cleavage; in the data active = inhibition above about 50%
SENP6 inh – SENP6 protease inhibitors, primary screen, biochemical, luminescence, uHTS | inhibition, % at 10 µM | AID 2599, 2010 | Recombinant SENP6 catalytic domain, aminoluciferin luminescence | 330,000 compounds, 1.8% hits;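 active = inhibition above about 50% at the single tested dose, limit read from the data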;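 note: plate controls were DMSO wells with enzyme for no effect and DMSO wells lacking enzyme for full effect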
SENP1 inh – human SENP1 catalytic domain inhibitors, primary screen, biochemical, FRET, uHTS. Sentrin-specific protease 1 (Homo sapiens), Q9P0U3. recombinant SENP1 catalytic domain, CyPet-SUMO1-YPet FRET cleavage. inhibition, % at 10 µM. 360,000 compounds, 0.21% hits. AID 624204, 2012;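 active = inhibition at least 30% at 10 µM, raw YFP signal under a set limit, fluorescence ratio 0.5 to 1.5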;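 note: 0% = enzyme with DMSO and 100% = no enzyme wells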
Target sequence (Q9P0U3 419-644 limits assumed): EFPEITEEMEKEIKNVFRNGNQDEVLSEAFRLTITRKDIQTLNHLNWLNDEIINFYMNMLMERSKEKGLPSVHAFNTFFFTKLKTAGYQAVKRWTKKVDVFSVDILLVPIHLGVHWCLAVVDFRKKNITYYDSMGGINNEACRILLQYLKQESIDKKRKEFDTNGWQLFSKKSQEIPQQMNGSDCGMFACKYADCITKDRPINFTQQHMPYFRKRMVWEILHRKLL
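Test system: human SENP1 catalytic domain; medium: Tris pH 8 buffer plus EDTA, NaCl, BME, BSA, NP40, catalase; incubation: 50 min reaction at room temperature; technique: FRET, CFP and YFP emission; controls: no-enzyme low control and enzyme-plus-DMSO high control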
SENP8 block-2 – human SENP8 protease inhibitors, primary screen, biochemical, fluorescence, Nedd8 protein substrate, uHTS. recombinant SENP8. inhibition, % at 20 µM. 360,000 compounds, 0.64% hits. AID 602440, 2012; in the data active = inhibition mostly above about 40%, no sharp cut-off; inactive = mostly below about 27%
SENP8 conf – SENP8 protease inhibitors, retest, confirmation, biochemical, luminescence, single concentration; shares compounds with SENP7 inh; Recombinant SENP8, Z-RLRGG-aminoluciferin luminescence, 60 min; inhibition, % at 12.5 µM; 6,200 compounds, 40% hits; AID 488912, 2010;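 active = mean inhibition across replicates above about 50%, limit read from the data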
SENP6 conf – SENP6 protease inhibitors, confirmation, biochemical, luminescence, single concentration | recombinant SENP6, Z-RLRGG-aminoluciferin luminescence | inhibition, % at 12.5 µM | shares compounds with SENP7 inh | AID 488915, 2010 | 6,200 compounds, 58% hits
SENP7 conf – SENP7 protease inhibitors, retest, confirmation, biochemical, luminescence, single concentration | shares compounds with SENP7 inh | recombinant SENP7, Z-RLRGG-aminoluciferin luminescence, 40 min | inhibition, % at 12.5 µM | 6,200 compounds, 69% hits
Casp3 SENP sel – caspase-3 protease inhibitors, confirmation, selectivity assay for SENP inhibitor project, biochemical, single concentration | 6,200 compounds, 60% hits | shares compounds with SENP7 inh | inhibition, % at 12.5 µM | purified caspase-3, Z-DEVD-aminoluciferin luminescence, 60 min;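 active = mean inhibition above about 50%, limit read from the data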;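 note: plate controls were enzyme with DMSO for no effect and wells without caspase-3 for full effect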
Target sequence (P42574 28-227 limits assumed): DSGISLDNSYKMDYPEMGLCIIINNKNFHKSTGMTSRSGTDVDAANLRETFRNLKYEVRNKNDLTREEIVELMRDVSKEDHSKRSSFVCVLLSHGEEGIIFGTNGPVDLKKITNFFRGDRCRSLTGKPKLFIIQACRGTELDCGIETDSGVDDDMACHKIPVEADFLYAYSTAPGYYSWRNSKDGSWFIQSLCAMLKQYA
SENP luc ctr – luminescence interference (SENP counter-screen); Pre-incubated SENP8/Z-RLRGG-aminoluciferin, luciferase luminescence interference; shares compounds with SENP7 inh; 6,200 compounds, 39% hits; inhibition, % at 12.5 µM; AID 488919;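 active = mean inhibition above about 50% when retested at one dose, limit read from the data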;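 note: plate controls were DMSO wells with completed reaction for no effect and substrate without enzyme for full effect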
Active calls of the source: *. Shown are actives, neighbours in structure and some others; about 2.9% of the full set was active somewhere.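 Rule for the calls, unless noted: active = mean inhibition above about 50% in the one-dose retest (limit read from the data); inactive = the rest.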

Screening COc1ccc(NC(=O)C2CCN(S(=O)(=O)c3ccc(Cl)c(C(F)(F)F)c3)CC2)cn1 returned SENP1 inh 1.4 and SENP8 block-2 -4.3.
C/C(=N\OC(=O)c1ccc(Cl)cc1)c1nccs1 was read as HSP90 refold inh -1.9, SENP7 inh 87.9*, SENP8 block-1 27.7, SENP6 inh 72.1*, SENP1 inh 5.4, SENP8 block-2 7.9, SENP8 conf 27.5, SENP6 conf 27.8, SENP7 conf 65.0*, Casp3 SENP sel 40.7 and SENP luc ctr 31.5.
Screening COc1cc2ccccc2cc1C(=O)Nc1ccccc1Cl returned HSP90 refold inh -3.5, SENP7 inh 3.9, SENP8 block-1 46.9, SENP6 inh 57.9*, SENP1 inh -1.6, SENP8 block-2 -45.8, SENP8 conf 71.6*, SENP6 conf 71.7*, SENP7 conf 91.2* and SENP luc ctr 42.0.
`NC(=O)CC(NC(=O)c1ccccc1)c1ccc(NCc2ccc(F)c(F)c2)c([N+](=O)[O-])c1` (stereo not drawn) gave HSP90 refold inh -1.2, SENP7 inh -3.0, SENP8 block-1 3.9, SENP6 inh -12.5, SENP1 inh 3.6 and SENP8 block-2 22.9.
Screening Cc1c(Cl)ccc2sc(NC(=O)c3ccco3)nc12 returned HSP90 refold inh -1.0, SENP7 inh 86.1*, SENP8 block-1 77.8*, SENP6 inh 66.7*, SENP1 inh 1.9, SENP8 block-2 -211.8, SENP8 conf 34.6, SENP6 conf 85.8*, SENP7 conf 72.0*, Casp3 SENP sel 54.1* and SENP luc ctr 20.0.
For c1ccc2c(c1)Nc1cc3ccccc3cc1S2 the results were HSP90 refold inh 4.7, SENP7 inh 12.6, SENP8 block-1 -4.4, SENP6 inh 8.4, SENP1 inh -70.3 and SENP8 block-2 -181.1.
O=C(N=C1SC2CS(=O)(=O)CC2N1Cc1ccccc1Cl)C1CC1 (stereo not drawn) was read as HSP90 refold inh 1.0, SENP7 inh -0.8, SENP8 block-1 4.1, SENP6 inh 10.5, SENP1 inh 1.2 and SENP8 block-2 15.2.
O=c1ccn([C@@H]2O[C@H](CNCC3=Cc4cc(O)ccc4OC3)[C@@H](O)[C@H]2O)c(=O)[nH]1 was read as SENP1 inh 3.4 and SENP8 block-2 12.5.
Screening COc1cc(Cl)c(NC2=CC(=O)C(=O)c3ccccc32)c(OC)c1 returned SENP7 inh 59.8*, SENP8 block-1 75.1*, SENP6 inh -11.5, SENP1 inh -2.0, SENP8 block-2 inactive, SENP8 conf 0.6, SENP6 conf 89.7*, SENP7 conf 73.8*, Casp3 SENP sel 8.5 and SENP luc ctr -0.4.
